Most compounds without a hit are left out; they make up all but 0.81% or so of the library.
TNAP inh no acc: inhibitors of human TNAP without phosphate acceptor. inhibition, % at 20 µM. purified TNAP, CDP-star luminescence, 30 min. actives 0.26% (n = 200,000);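 active means tissue-nonspecific alkaline phosphatase inhibition above about 50% at 20 µM in the single-dose screen, limit read from the data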
Target sequence (P05186 whole entry, looked up): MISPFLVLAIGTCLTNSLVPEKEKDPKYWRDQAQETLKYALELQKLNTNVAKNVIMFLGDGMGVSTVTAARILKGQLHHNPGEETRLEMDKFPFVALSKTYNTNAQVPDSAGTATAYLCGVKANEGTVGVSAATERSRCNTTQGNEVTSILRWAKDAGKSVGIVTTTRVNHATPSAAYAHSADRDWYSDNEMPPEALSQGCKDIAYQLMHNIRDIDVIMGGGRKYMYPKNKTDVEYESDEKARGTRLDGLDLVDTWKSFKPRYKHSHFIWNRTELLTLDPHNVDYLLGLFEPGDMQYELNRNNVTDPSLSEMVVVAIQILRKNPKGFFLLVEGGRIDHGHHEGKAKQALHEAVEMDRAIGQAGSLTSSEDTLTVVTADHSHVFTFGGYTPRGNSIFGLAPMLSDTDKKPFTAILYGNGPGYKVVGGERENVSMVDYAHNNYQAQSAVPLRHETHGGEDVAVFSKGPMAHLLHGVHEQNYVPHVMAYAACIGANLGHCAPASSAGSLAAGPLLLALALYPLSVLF
zVAD death inh: blocks zVAD induced death of L929 cells; AID 1377; actives 0.38% (n = 220,000); viability rescue, % at 10 µM; L929 zVAD necroptosis rescue, ATP luminescence, 24 h; with zVAD 60 µM;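 active means activation, scaled between plate controls, above about 75%, limit read from the data; inactive means activation under that limit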
TNAP act hi DEA: activators of human TNAP at high phosphate acceptor concentration | purified TNAP, CDP-star luminescence, 1 M DEA, 30 min; active compounds read high; 0 = EDTA background, 1 = DMSO-only activity | 200,000 tested, under 10 active | P05186 | activation factor at 20 µM | AID 1136;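 active means activation factor at least 2 at 20 µM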
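Test system – human TNAP · Doses – 20 µM single point · Incubation – 30 min, room temperature · Signal – luminescent substrate turnover signal · Read-out basis – activation factor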
sdo1 growth: sdo1-depleted yeast growth rescue; S. cerevisiae sdo1-depleted JHY4D growth rescue, OD600 30 h; active compounds read high; pdr5 snq2 efflux-pump mutant strain; z-score at 10 µM; actives 0.21% (n = 140,000);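 active means z-score above 3 at both the 24 hr and the 30 hr optical density reads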
TNAP inh hi DEA: TNAP (human) inhibition, high acceptor; inhibition, % at 20 µM; actives 0.03% (n = 200,000); purified TNAP, CDP-star luminescence, 1 M DEA; AID 1135;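 active means over 50% inhibition of tissue-nonspecific alkaline phosphatase at 20 µM in the single-dose screen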
TNF necrop inh: TNF-alpha cell death inhibition in Jurkat FADD-/- cells; Jurkat FADD-/- TNF necroptosis rescue, ATP luminescence, 24 h; 0 = TNF only, 100 = no-TNF cells; activation (protection from cell death), % at 10 µM; actives 0.068% (n = 220,000);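 active means activation, meaning protection from cell death, of at least 50% relative to plate controls; inactive means activation below 50%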;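 further: necroptosis triggered by 40 ng/mL TNF-alpha added together with compound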
zVAD death conf: confirmed blocker of zVAD induced death in L929 cells | AID 463117 | shares compounds with zVAD death inh | actives 16% (n = 760) | activation (protection from necroptosis), % at 10 µM | L929 zVAD-induced necroptosis rescue, ATP luminescence, 24 h;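 active means mean protection from necroptosis of at least 50% over duplicate tests; inactive means mean protection below 50%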
Numbers stand for hits.

`N#CC(C#N)=C1C=CC=CN1/C(=C\c1ccco1)C(=O)c1ccc(-c2ccccc2)cc1` gave TNAP inh no acc inactive, zVAD death inh 99, TNAP act hi DEA inactive, sdo1 growth inactive, TNAP inh hi DEA inactive, TNF necrop inh inactive and zVAD death conf inactive.
For COc1ccc(OCc2nnc(NC(=O)Nc3ccccc3F)s2)cc1 the results were zVAD death inh 83, TNF necrop inh inactive and zVAD death conf inactive.
For O=C(OCn1ncc(Br)c(Br)c1=O)c1ccccc1Cl the results were TNAP inh no acc inactive, zVAD death inh inactive, TNAP act hi DEA inactive, sdo1 growth inactive, TNAP inh hi DEA inactive and TNF necrop inh inactive.
`CCOc1ccccc1NC(=O)CSc1nnnn1-c1ccc(C(=O)OC)cc1` gave TNAP inh no acc inactive, zVAD death inh 77, TNAP act hi DEA inactive, sdo1 growth inactive, TNAP inh hi DEA inactive, TNF necrop inh inactive and zVAD death conf inactive.
Screening CN(C)/C=C/C(=O)c1ccc(Cl)cc1 returned TNAP inh no acc inactive, zVAD death inh inactive, TNAP act hi DEA inactive, sdo1 growth inactive, TNAP inh hi DEA inactive and TNF necrop inh inactive.
Brc1ccc2[nH]c3c(NCc4ccccn4)ncnc3c2c1 was read as zVAD death inh 75, TNF necrop inh inactive and zVAD death conf inactive.
`O=C(Nc1ccc(C(=O)N2CCOCC2)cc1)c1cccc([N+](=O)[O-])c1` gave TNAP inh no acc inactive, zVAD death inh inactive, TNAP act hi DEA inactive, TNAP inh hi DEA inactive and TNF necrop inh inactive.
Screening COc1ccccc1-n1cc(CN2CCN(C3CCCCC3)C(CCO)C2)cn1 (stereo unspecified) returned TNAP inh no acc inactive, zVAD death inh inactive, TNAP act hi DEA inactive, TNAP inh hi DEA inactive and TNF necrop inh inactive.
Screening COC(=O)c1c(C)[nH]c(O)c1C=Nc1ccc(C(C)C)cc1 returned TNAP inh no acc inactive, zVAD death inh 82, TNAP act hi DEA inactive, sdo1 growth inactive, TNAP inh hi DEA inactive, TNF necrop inh inactive and zVAD death conf inactive.
O=C(Nc1ccc(N2CCCC2)cc1)C(c1ccccc1)c1ccccc1 was read as TNAP inh no acc inactive, zVAD death inh inactive, TNAP act hi DEA inactive, sdo1 growth inactive, TNAP inh hi DEA inactive and TNF necrop inh inactive.
CN(C)S(=O)(=O)c1cccc(NC(=O)CSc2nnnn2-c2ccccc2)c1 was read as zVAD death inh inactive and TNF necrop inh inactive.
Screening CCOC(=O)C(=CNc1ccc2c(c1)nnn2-c1ccc(Cl)cc1)C(=O)OCC returned TNAP inh no acc inactive, zVAD death inh inactive, TNAP act hi DEA inactive, sdo1 growth inactive, TNAP inh hi DEA inactive and TNF necrop inh inactive.
For Cc1nnc(NC(=O)C2(c3ccccc3)CCOCC2)s1 the results were TNAP inh no acc inactive, zVAD death inh inactive, TNAP act hi DEA inactive, sdo1 growth inactive, TNAP inh hi DEA inactive and TNF necrop inh inactive.
Screening Cc1ccc2sc(-c3ccc(NC(=O)CCN4C(=O)c5ccccc5C4=O)cc3)nc2c1 returned TNAP inh no acc inactive, zVAD death inh inactive, TNAP act hi DEA inactive, sdo1 growth inactive, TNAP inh hi DEA inactive and TNF necrop inh inactive.
For CC(=O)c1ccc(OCC(=O)Nc2ccc3c(c2)CCC3)cc1 the results were TNAP inh no acc inactive, zVAD death inh 75, TNAP act hi DEA inactive, TNAP inh hi DEA inactive, TNF necrop inh inactive and zVAD death conf inactive.
For CC(CS(=O)(=O)c1ccc2ccccc2c1)N1CCN(C2CCCCC2)CC1 (stereo unspecified) the results were zVAD death inh inactive and TNF necrop inh inactive.
